Screening results from PubChem.
AHR activator: AHR activators, primary screen, cell-based, luminescence, luciferase reporter, human. Aryl hydrocarbon receptor (Homo sapiens), P35869. AHR-responsive luciferase reporter cells. activation, % at 5 µM. 2.5% of 320,000 active; in the data active means activation above about 47%
MC4R ag barr: MC4R agonists recruiting beta-arrestin, primary screen, cell-based, luminescence, agonist arm of biased-ligand search; Melanocortin receptor 4 (Homo sapiens), P32245; U2OS MC4R beta-arrestin complementation; percent of melanotan II response, DMSO zero; activation, % at 8.9 µM; 0.98% of 360,000 active; AID 540308, 2011;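 active means activation above a per-plate cutoff, the mean activation of sample wells on that plate plus 3 SD, cut at about 8% in these data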
Target sequence (P32245 whole entry, looked up): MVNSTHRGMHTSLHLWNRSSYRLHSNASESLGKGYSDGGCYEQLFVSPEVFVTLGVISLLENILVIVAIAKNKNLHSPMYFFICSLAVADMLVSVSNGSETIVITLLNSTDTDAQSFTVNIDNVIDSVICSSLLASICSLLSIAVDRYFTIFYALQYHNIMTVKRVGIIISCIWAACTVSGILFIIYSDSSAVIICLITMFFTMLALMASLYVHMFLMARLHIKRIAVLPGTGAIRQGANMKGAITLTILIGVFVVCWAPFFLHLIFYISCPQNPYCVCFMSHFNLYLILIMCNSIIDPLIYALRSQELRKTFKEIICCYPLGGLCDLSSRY
HTR2A ag: mouse Htr2a agonists via beta-arrestin recruitment, primary screen, cell-based, luminescence; 0.66% of 360,000 active; AID 624169, 2012; activation, % at 7.6 µM; CHO-K1 mHTR2A beta-arrestin complementation; percent of 30 µM serotonin response; 5-hydroxytryptamine receptor 2A (Mus musculus), P35363;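 active means activation above a run cutoff, the mean activation of all tested compounds plus 3 SD, cut at about 14% in these data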
FXN GAA850 act: FXN promoter activators, primary screen, cell-based, luciferase luminescence, HEK293 lucGAA850. HEK293 lucGAA850 FXN promoter luciferase reporter, 24 h; percent of 10 µM SAHA response. activation, % at 6 µM. 0.56% of 360,000 active;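 active means activation above the average of all compounds screened plus 3 SD, cutoff fixed separately per campaign, cut at about 7.5% in these data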
MC4R antag cAMP: MC4R antagonists of cAMP signaling, primary screen, cell-based, TR-FRET, antagonist arm of biased-ligand search. MC4R-expressing cells, MTII-stimulated cAMP, LANCE TR-FRET. 0.48% of 360,000 active. inhibition, % at 6.5 µM. Melanocortin receptor 4 (Homo sapiens), P32245;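 active means inhibition above its plate's cutoff, the mean of tested wells on that plate plus 3 SD, cut at about 29% in these data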
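Material: U2OS-MC4R stable cell line | Reagent: Melanotan II challenge after compound preincubation | Doses: One concentration, 6.5 µM nominal | Incubation: 30-min compound preincubation, 1-h Melanotan II challenge, 1-h detection, room temperature | Signal: TR-FRET cAMP assay | Replicates: One well per compound, no replicates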
Of the large screens only hits and unclear results are named; the others gave an inactive call. Only some compounds are listed: those with a hit (about 4.7% of all), similar ones and a draw of the others.

Cc1nc(-c2ccncc2)sc1C(=O)Nc1ccc(Cl)cc1	AHR activator 65
COC(=O)c1c(-c2ccc(OC)cc2)oc2ccccc12	none
O=C1C=C(c2ccccc2)C[C@@H](c2ccc3c(c2)OCO3)C1	none
COc1ccc(C(=O)Nc2cc(OC)cc(OC)c2)cc1	AHR activator 57.3
Cc1cc(Br)ccc1NC(=O)CN(C)C(=O)C1CCN(c2ncnc3sc(C)c(C)c23)CC1	none (no result: AHR activator)
O=C(N/N=C\c1ccc(F)cc1)c1cc(OCC(F)(F)F)ccc1OCC(F)(F)F	none
Cc1nn(CC(=O)OCC(=O)NCCc2ccc(S(N)(=O)=O)cc2)c(C)c1[N+](=O)[O-]	none
c1ccc(N2CC3COc4ccccc4C3=N2)cc1 (centres undefined)	none (no result: AHR activator)
COC(=O)C[C@H]1C[C@H]2c3cc(NS(=O)(=O)c4cccc(OC)c4)ccc3O[C@H]2[C@@H](CO)O1	none (no result: AHR activator)
COc1ccc(N=Cc2oc3ccc4ccccc4c3c2O)cc1	AHR activator 58
COc1cccc(Nc2nc(-c3ccccc3)nc3ccccc23)c1	AHR activator 54
COc1cccc(C(NC(C)=O)c2nc(-c3csc4ccccc34)cs2)c1 (centres undefined)	none (no result: AHR activator)
CCOC(=O)Cn1nc(-c2ccccc2)c2cnc3ccc(CC)cc3c21	MC4R ag barr 8.4
COc1ccc(-c2nc(C#N)c(NCCCn3ccnc3)o2)cc1OC	AHR activator 69.6
COc1ccc(/C(C)=N/OCC(=O)N=Nc2c(O)[nH]c3ccc(Br)cc23)cc1	none
COc1ccc(O)c(/C=N/NC(=O)c2cccc(N3CCCC3=O)c2)c1	none
O=C(O)C(=O)/C(=C\c1ccsc1)c1ccc2ccccc2n1	AHR activator 77.2
c1ccc(N2CCN(c3nc4ccccc4n4cnnc34)CC2)cc1	none
Cc1cc(C)c2[nH]c3nc(SCC(=O)O)nnc3c2c1	AHR activator 49.6
COc1ccccc1NC(=O)CSc1ccc(-c2ccccn2)nn1	none
Brc1ccccc1-n1nnc(-c2cnc3ccccc3c2)n1	AHR activator 54
c1coc(CNc2nc3ccccc3s2)c1	none
N#C/C(=C\c1ccc(-c2ccccc2[N+](=O)[O-])o1)C(=O)Nc1nc(-c2cccs2)cs1	AHR activator 59
COC(=O)c1c(/N=C/N(C)C)sc2c1CCN(c1ncc(C(F)(F)F)cc1Cl)C2	AHR activator 72
Cc1cccc(CC2S/C(=N/c3ccccn3)NC2=O)c1 (centres undefined)	none
CCN(CC)S(=O)(=O)c1ccc(Cl)c(NC(=O)COc2ccc3c(C)cc(=O)oc3c2)c1	none
COc1ccc(CCC(=O)Nc2c(-c3ccc(N(C)C)cc3)[nH][nH]c2=O)cc1	HTR2A ag 16.3 (no result: AHR activator, MC4R ag barr, FXN GAA850 act, MC4R antag cAMP)
CCN1C(=O)[C@H]2[C@@H](c3ccc(C)cc3)N3C(=O)N(c4cccc(Cl)c4)C(=O)[C@@]3(C)[C@H]2C1=O	none
Cc1ccc(S(=O)(=O)N(C)C)cc1NC(=O)COC(=O)C1=COCCO1	none
COc1ccc(CN2CCNC(=O)C2CC(=O)NCc2csc(C(C)C)n2)c(OC)c1 (centres undefined)	AHR activator 47.3 (no result: MC4R ag barr, HTR2A ag, FXN GAA850 act, MC4R antag cAMP)
CN(CCOc1ccc(Cl)cc1)C(=O)c1cccc(S(=O)(=O)N2CCN(c3ccccc3)CC2)c1	none (no result: AHR activator)
COc1ccc(OCc2cnc(Cl)s2)cc1	FXN GAA850 act 17
Cc1ccc(O)c(N=Nc2nccs2)c1	none
CSCCC(C(=O)Nc1c(C)cccc1C)N1CCN(C/C=C/c2ccccc2)CC1 (centres undefined)	none (no result: AHR activator, MC4R ag barr, FXN GAA850 act, MC4R antag cAMP)
COc1ccc(S(=O)(=O)N2CCN(CC(=O)NC(C)c3cccs3)CC2)cc1 (centres undefined)	none (no result: AHR activator)
CO[C@@H]1CN(C)C(=O)c2ccc(NC(=O)c3ccccc3F)cc2OC[C@@H](C)N(CC2CCOCC2)C[C@@H]1C	none (no result: AHR activator, MC4R ag barr, FXN GAA850 act, MC4R antag cAMP)
O=C(CN1C(=O)c2ccccc2C1=O)OCC(=O)c1ccccc1	none
Cc1ccc(-c2ccc(C(=O)Nc3cccc(F)c3)o2)c2ccccc12	none
COc1ccc(/C(C)=N/Nc2ccc(C(=O)O)cc2)c(OC)c1	none
Cc1c(C(=O)Nc2nc(-c3ccccn3)cs2)oc2ccccc12	AHR activator 64.0
O=C(Nc1ccc(NC(=O)c2ccc(Cl)cc2Cl)cc1)c1cccs1	none
CCCCc1nnc(NC(=O)c2oc3ccccc3c2C)s1	MC4R ag barr 9.1
CCCc1c(C(=O)N/N=C/c2cccc(OCc3ccc(F)cc3)c2)nnn1-c1nonc1N	none
Cc1ccc(C(=O)NCCNc2ccc([N+](=O)[O-])cc2C(F)(F)F)cc1	none
O=C(CN1C(=O)NC2(CCc3ccccc32)C1=O)NCC(=O)Nc1ccc(F)cc1 (centres undefined)	none
CN(C(=O)Nc1ccc(F)cc1)[C@H]1C[C@H]2c3[nH]c4ccccc4c3CCN2C(=O)[C@H]1CO	none (no result: AHR activator)
C/C(=N/Nc1cc(-c2ccccc2)nc(-c2ccccc2)n1)c1ccc(O)cc1	AHR activator 65.6
N/C(=N\OC(=O)c1ccc(Br)cc1)c1ccncc1	none
Oc1nc(Nc2ccccc2)sc1/C=C1\C=Nc2ccccc21	AHR activator 147.0
CCOc1ccc(OCC)c(C2C(C#N)=C(N)N(c3cccnc3)C3=C2C(=O)CC(C)(C)C3)c1 (centres undefined)	none
COc1ccccc1NC(=O)NC1CCCc2ccccc21 (centres undefined)	none
C=CC[C@@H]1C=C(C)C[C@H](C)C[C@H](OC)[C@H]2O[C@@](O)(C(=O)C(=O)N3CCCC[C@H]3C(=O)O[C@H](/C(C)=C/[C@@H]3CC[C@@H](O)[C@H](OC)C3)[C@H](C)[C@@H](O)CC1=O)[C@H](C)C[C@@H]2OC	none (no result: MC4R ag barr, HTR2A ag, FXN GAA850 act, MC4R antag cAMP)
O=C(c1ccc(CS(=O)c2ccccc2Cl)o1)N1CCN(c2ccccn2)CC1 (centres undefined)	AHR activator 59
O=C(N/N=C/c1cccc([N+](=O)[O-])c1)c1cnccn1	AHR activator 54
Cc1nc(Nc2ccccc2)c2oc3ccc(Cl)cc3c2n1	AHR activator 51
CSCCC(NC(=O)c1ccc([N+](=O)[O-])cc1Cl)C(=O)OCC(=O)N1CCN(C(C)=O)CC1 (centres undefined)	none
CN(C)c1nc(OCCOC(=O)COc2ccc(Cl)cc2Cl)nc(N(C)C)n1	none
Nc1[nH]n(-c2ccccc2)c(=O)c1N=Nc1ccc2c(c1)OCO2	AHR activator 121
OC1(c2cccc(C(F)(F)F)c2)CCN(c2ccc(-c3ccccc3)nn2)CC1	MC4R ag barr 9.2
Cn1c(-c2ccccc2)c(C(=O)CCl)c2ccccc21	MC4R ag barr 12.5 (no result: AHR activator)
COc1ccccc1NC(=O)c1cc([N+](=O)[O-])ccc1N1CCOCC1	AHR activator 59.7
Cc1cc(C(=O)NN=Cc2c(C)[nH]c3ccccc23)c(C)o1	AHR activator 57
Cc1ccc(C)c(OCCC(=O)OCc2csc(CC(=O)Nc3ccccc3C)n2)c1	none (no result: AHR activator)
CC(=O)C1=C(C)NC(SCC(=O)c2ccc(Cl)cc2Cl)=C(C#N)C1c1ccco1 (centres undefined)	AHR activator 107
